# Results gathered from unrelated publications.
# Lines come from different studies, so protocols differ. pIC50: −log10 of the molar value.
SMILES,target or system,test,test system,setting,endpoint,value
CCCCCCC/C=C/C(=O)N1C(=O)/C(=C(\O)c2ccc(OCOCCOC)cc2)C(=O)C1CC(C)C (stereo not shown),Burkholderia cepacia,microbial growth,ATCC25416,,MIC,> 200 µg/mL
Cc1cc(C)c(-n2ccn(-c3c(C)cc(C)cc3C)c2=[Se])c(C)c1,HCT-15,"cell growth or viability, MTT",,72 h,pIC50,4.97
NS(=O)(=O)c1cc(C(=O)O)c(NCc2ccco2)cc1Cl,human PBMC,cell migration,,10 µM,inhibition,89%
CC(C)CCC[C@@H](C)[C@H]1CC[C@H]2[C@@H]3CCC4=CC(=O)CC[C@]4(C)[C@H]3CC[C@]12C,Leishmania mexicana,parasite growth,,"48 h, promastigote",pIC50,4.09
CCCCCCC/C=C/C(=O)N1C(=O)/C(=C(/C)O)C(=O)C1CCCCN (stereo not shown),Burkholderia cepacia,microbial growth,ATCC25416,,MIC,> 200 µg/mL
C=C(CCC=C(C)C)[C@H]1CC[C@H]2[C@@H]3CCC4=CC(=O)CC[C@]4(C)[C@H]3CC[C@@]12C,Leishmania mexicana,parasite growth,,"48 h, promastigote",pIC50,4.52
CCCCCCC/C=C/C(=O)N1C(=O)/C(=C(/C)O)C(=O)C1Cc1ccc(OC(C)(C)C)cc1 (stereo not shown),Burkholderia cepacia,microbial growth,ATCC25416,,MIC,> 200 µg/mL
CCCCCCCCCCCCCCCC(=O)N(C)[C@H](CO)C(=O)N[C@H](C)C(=O)NCC(=O)N(C)[C@@H]1C(=O)N[C@@H](C)C(=O)N[C@H](C(=O)O)Cc2ccc(O)c(c2)-c2cc1ccc2O,Latilactobacillus sakei,microbial growth,,,MIC,> 128 µg/mL
CCCCCCCCCOc1ccc2[nH]cc(CCN)c2c1,CAL-27,cell growth or viability,,72 h,pIC50,5.39
COc1cc2c3c(n(CCCNCCO)c(=O)c2cc1OC)-c1cc2c(cc1C3=O)OCO2,SN12C,cell growth or viability,,,GI50,< 10 nM
O=C(Oc1ccc(Cl)cc1)[c-]1cccc1.[Fe+2].c1cc[cH-]c1,MCF-10A,"cell growth or viability, MTT",,72 h,pIC50,3.30
C/C(O)=C1\C(=O)C(CC(C)C)N(C(=O)CCCCCc2ccccc2)C1=O (stereo not shown),Burkholderia cepacia,microbial growth,ATCC25416,,MIC,> 200 µg/mL
Cc1ccc(Cl)c(Nc2ccccc2C(=O)O)c1Cl,human PBMC,cell migration,,10 µM,inhibition,100%
